In ChEMBL document CHEMBL1122900, “Effects of alkyl and aryl substitution on the myocardial specificity of radioiodinated phosphonium, arsonium, and ammonium cations” (J Med Chem, 1985) one finds Distribution data, which are given here for two compounds.

The subject of series [1] is Rattus norvegicus. Briefly: Evaluated for the distribution of radioactivity in tissues of female Fischer rats kidneys after 5 minutes intravenous administration; dose/g, range 9.87-11.9. It is filed as ADME, organism-based, Kidney. The following applies: in vivo.
In series [2] the test system is Rattus norvegicus. Nature of the series: Evaluated for the distribution of radioactivity in tissues of female Fischer rats kidneys after 60 minutes intravenous administration; dose/g, range 3.33-4.68. It is filed as ADME, organism-based, Kidney. As to conditions: in vivo, 1 h.
Series [3] relates to Rattus norvegicus. Briefly: Evaluated for the distribution of radioactivity in tissues of female Fischer rats thyroid after 60 minutes intravenous administration; dose/g, range 55-102. Format: ADME, organism-based, Thyroid gland. The following applies: in vivo, 1 h. Summed up:
(§1)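 Female Fischer 344 rats (10-12 weeks, 170-200 g), fed ad libitum, got a single iv tail-vein injection under ether anaesthesia of the 125I-labelled cation (2.85-8.38 μCi). The tracer was dissolved in Me2SO, diluted with saline to 1% Me2SO and filtered. At the set times rats were killed by cervical fracture and blood taken by cardiac puncture. Organs were rinsed, blotted, weighed and gamma-counted against injectate standards. Results are %dose/g, mean and range, n=5. Thyroid weight was taken as 7.5 mg/100 g body weight.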

Series [4] relates to Rattus norvegicus. Nature of the series: Evaluated for the distribution of radioactivity in tissues of female Fischer rats blood after 60 minutes intravenous administration; dose/g, range 0.16-0.21. It is filed as ADME, organism-based. The following applies: in vivo, 1 h.
For series [5], the system named is Rattus norvegicus. Briefly: Evaluated for the distribution of radioactivity in tissues of female Fischer rats lungs after 30 minutes intravenous administration; dose/g, range 1.07-1.30. It is filed as ADME, organism-based, Lung. As to conditions: in vivo, 0.5 h. The essentials:
as §1

Series [6] concerns Rattus norvegicus. Nature of the series: Evaluated for the distribution of radioactivity in tissues of female Fischer rats lungs after 5 minutes intravenous administration; dose/g, range 1.20-1.52. It is filed as ADME, organism-based, Lung. The following applies: in vivo. Summed up: as §1
The subject of series [7] is Rattus norvegicus. Nature of the series: Evaluated for the distribution of radioactivity in tissues of female Fischer rats lungs after 60 minutes intravenous administration; dose/g, range 0.97-1.54. It is filed as ADME, organism-based, Lung. The following applies: in vivo, 1 h. Summed up:
as §1

The test system of series [8] is Rattus norvegicus. Briefly: Evaluated for the distribution of radioactivity in tissues of female Fischer rats blood after 30 minutes intravenous administration; dose/g, range 0.25-0.32. Format: ADME, organism-based. As to conditions: in vivo, 0.5 h.
Series [9] relates to Rattus norvegicus. Nature of the series: Evaluated for the distribution of radioactivity in tissues of female Fischer rats thyroid after 30 minutes intravenous administration; dose/g, range 33-60. As to conditions: in vivo, 0.5 h. It is filed as ADME, organism-based, Thyroid gland. The essentials: as §1
The test system of series [10] is Rattus norvegicus. Briefly: Evaluated for the distribution of radioactivity in tissues of female Fischer rats thyroid after 5 minutes intravenous administration; dose/g, range 29-36. It is filed as ADME, organism-based, Thyroid gland. The following applies: in vivo. Summed up:
as §1

Series [11] has as its system Rattus norvegicus. Nature of the series: Evaluated for the distribution of radioactivity in tissues of female Fischer rats blood after 5 minutes intravenous administration; dose/g, range 0.44-0.52. Format: ADME, organism-based. As to conditions: in vivo.
For series [12], the system named is Rattus norvegicus. Briefly: Evaluated for the distribution of radioactivity in tissues of female Fischer rats kidneys after 30 minutes intravenous administration; dose/g, range 6.28-7.41. Format: ADME, organism-based, Kidney. The following applies: in vivo, 0.5 h.
The subject of series [13] is Rattus norvegicus. Briefly: Evaluated for the distribution of radioactivity in tissues of female Fischer rats heart after 5 minutes intravenous administration; dose/g, range 2.72-3.52. Format: ADME, organism-based. The following applies: in vivo.
The test system of series [14] is Rattus norvegicus. Nature of the series: Evaluated for the distribution of radioactivity in tissues of female Fischer rats heart after 60 minutes intravenous administration; dose/g, range 2.88-4.32. It is filed as ADME, organism-based. The following applies: in vivo, 1 h.
The subject of series [15] is Rattus norvegicus. Briefly: Evaluated for the distribution of radioactivity in tissues of female Fischer rats liver after 30 minutes intravenous administration.; dose/g, range 0.23-0.29. As to conditions: in vivo, 0.5 h. It is filed as ADME, organism-based.
Series [16] deals with Rattus norvegicus. Nature of the series: Evaluated for the distribution of radioactivity in tissues of female Fischer rats liver after 5 minutes intravenous administration; dose/g, range 0.93-1.20. It is filed as ADME, organism-based. The following applies: in vivo. The essentials: as §1
Series [17] relates to Rattus norvegicus. Briefly: Evaluated for the distribution of radioactivity in tissues of female Fischer rats liver after 60 minutes intravenous administration; dose/g, range 0.14-0.19. Format: ADME, organism-based. The following applies: in vivo, 1 h. The essentials:
as §1

Series [18] deals with Rattus norvegicus. Nature of the series: Evaluated for the distribution of radioactivity in tissues of female Fischer rats heart after 30 minutes intravenous administration; dose/g, range 2.47-2.96. Format: ADME, organism-based. As to conditions: in vivo, 0.5 h.
For series [19], the system named is Rattus norvegicus. Nature of the series: Evaluated for the distribution of radioactivity in tissues of female Fischer rats liver after 60 minutes intravenous administration; dose/g, range 0.15-0.19. It is filed as ADME, organism-based. As to conditions: in vivo, 1 h. Summed up:
as §1

In series [20] the test system is Rattus norvegicus. Briefly: Evaluated for the distribution of radioactivity in tissues of female Fischer rats kidneys after 60 minutes intravenous administration; dose/g, range 5.02-6.57. It is filed as ADME, organism-based, Kidney. The following applies: in vivo, 1 h.
In series [21] the test system is Rattus norvegicus. Nature of the series: Evaluated for the distribution of radioactivity in tissues of female Fischer rats kidneys after 5 minutes intravenous administration; dose/g, range 11.7-14.6. Format: ADME, organism-based, Kidney. As to conditions: in vivo.
Series [22] has as its system Rattus norvegicus. Nature of the series: Evaluated for the distribution of radioactivity in tissues of female Fischer rats blood after 60 minutes intravenous administration; dose/g, range 0.15-0.20. Format: ADME, organism-based. The following applies: in vivo, 1 h.
For series [23], the system named is Rattus norvegicus. Nature of the series: Evaluated for the distribution of radioactivity in tissues of female Fischer rats lungs after 30 minutes intravenous administration; dose/g, range 1.12-1.39. Format: ADME, organism-based, Lung. As to conditions: in vivo, 0.5 h. The essentials: as §1
The subject of series [24] is Rattus norvegicus. Briefly: Evaluated for the distribution of radioactivity in tissues of female Fischer rats lungs after 5 minutes intravenous administration; dose/g, range 1.18-1.44. It is filed as ADME, organism-based, Lung. As to conditions: in vivo. The essentials: as §1
The subject of series [25] is Rattus norvegicus. Briefly: Evaluated for the distribution of radioactivity in tissues of female Fischer rats lungs after 60 minutes intravenous administration; dose/g, range 0.94-1.36. Format: ADME, organism-based, Lung. The following applies: in vivo, 1 h. The essentials: as §1
The test system of series [26] is Rattus norvegicus. Nature of the series: Evaluated for the distribution of radioactivity in tissues of female Fischer rats blood after 30 minutes intravenous administration; dose/g, range 0.18-0.24. Format: ADME, organism-based. The following applies: in vivo, 0.5 h.
Series [27] concerns Rattus norvegicus. Briefly: Evaluated for the distribution of radioactivity in tissues of female Fischer rats thyroid after 30 minutes intravenous administration; dose/g, range 29-44. Format: ADME, organism-based, Thyroid gland. The following applies: in vivo, 0.5 h. Summed up: as §1
The subject of series [28] is Rattus norvegicus. Briefly: Evaluated for the distribution of radioactivity in tissues of female Fischer rats thyroid after 5 minutes intravenous administration; dose/g, range 16-32. It is filed as ADME, organism-based, Thyroid gland. The following applies: in vivo. The essentials:
as §1

In series [29] the test system is Rattus norvegicus. Briefly: Evaluated for the distribution of radioactivity in tissues of female Fischer rats thyroid after 60 minutes intravenous administration; dose/g, range 32-43. Format: ADME, organism-based, Thyroid gland. As to conditions: in vivo, 1 h. The essentials: as §1
The test system of series [30] is Rattus norvegicus. Briefly: Evaluated for the distribution of radioactivity in tissues of female Fischer rats blood after 5 minutes intravenous administration; dose/g, range 0.32-0.46. It is filed as ADME, organism-based. As to conditions: in vivo.
In series [31] the test system is Rattus norvegicus. Briefly: Evaluated for the distribution of radioactivity in tissues of female Fischer rats heart after 60 minutes intravenous administration; dose/g, range 3.21-3.92. Format: ADME, organism-based. The following applies: in vivo, 1 h.
Series [32] relates to Rattus norvegicus. Nature of the series: Evaluated for the distribution of radioactivity in tissues of female Fischer rats kidneys after 30 minutes intravenous administration; dose/g, range 6.47-10.2. Format: ADME, organism-based, Kidney. The following applies: in vivo, 0.5 h.
For series [33], the system named is Rattus norvegicus. Briefly: Evaluated for the distribution of radioactivity in tissues of female Fischer rats heart after 30 minutes intravenous administration; dose/g, range 2.67-3.69. It is filed as ADME, organism-based. As to conditions: in vivo, 0.5 h.
Series [34] has as its system Rattus norvegicus. Briefly: Evaluated for the distribution of radioactivity in tissues of female Fischer rats heart after 5 minutes intravenous administration; dose/g, range 2.82-3.86. As to conditions: in vivo. It is filed as ADME, organism-based.
Series [35] relates to Rattus norvegicus. Briefly: Evaluated for the distribution of radioactivity in tissues of female Fischer rats liver after 30 minutes intravenous administration; dose/g, range 0.22-0.30. Format: ADME, organism-based. The following applies: in vivo, 0.5 h.
Series [36] has as its system Rattus norvegicus. Briefly: Evaluated for the distribution of radioactivity in tissues of female Fischer rats liver after 5 minutes intravenous administration; dose/g, range 1.06-1.70. As to conditions: in vivo. It is filed as ADME, organism-based. The essentials: as §1

As to `I/C=C/CCC[P+](C1CCCCC1)(C1CCCCC1)C1CCCCC1.[I-]`, the Distribution in the series on Rattus norvegicus [1] came out at 11.06%; in the series with Rattus norvegicus [2] it was 4.15%; in the series on Rattus norvegicus [3], 71%; with Rattus norvegicus [4], 0.19%; in the series with Rattus norvegicus [5], 1.2%; in the series on Rattus norvegicus [6] it was 1.31%. For the same compound, the Distribution amounted to 1.16% with Rattus norvegicus [7]; 0.28% with Rattus norvegicus [8]; 45% in the series on Rattus norvegicus [9]; 31% in the series on Rattus norvegicus [10]; 0.47% in the series on Rattus norvegicus [11]; 6.89% with Rattus norvegicus [12]. In addition, the Distribution with Rattus norvegicus [13] stood at 2.99%; with Rattus norvegicus [14] it was 3.42%; with Rattus norvegicus [15] it was 0.25%; in the series with Rattus norvegicus [16], 1.06%; in the series with Rattus norvegicus [17] it was 0.17%; in the series on Rattus norvegicus [18], 2.67%.
Turning to `I/C=C/CCC[P+](c1ccccc1)(C1CCCCC1)C1CCCCC1.[I-]`, the Distribution with Rattus norvegicus [19] is reported as 0.17%; with Rattus norvegicus [20], 5.66%; in the series on Rattus norvegicus [21] it was 13.07%; with Rattus norvegicus [22] it was 0.17%; with Rattus norvegicus [23], 1.24%; in the series with Rattus norvegicus [24], 1.32%. The Distribution in the series on Rattus norvegicus [25] was determined as 1.15%; in the series on Rattus norvegicus [26], 0.2%; in the series with Rattus norvegicus [27], 38%; in the series with Rattus norvegicus [28], 25%; with Rattus norvegicus [29], 39%; in the series on Rattus norvegicus [30], 0.37%. Moreover, the Distribution in the series on Rattus norvegicus [31] is 3.47%; in the series on Rattus norvegicus [32], 8.41%; in the series on Rattus norvegicus [33] it was 3.17%; in the series on Rattus norvegicus [34], 3.44%; with Rattus norvegicus [35], 0.26%; in the series with Rattus norvegicus [36], 1.39%.
